Laboratory results from ChEMBL document CHEMBL4014338, “Discovery of Small Molecules as Multi-Toll-like Receptor Agonists with Proinflammatory and Anticancer Activities” (J Med Chem, 2017).
pEC50, pIC50: −log10 of the molar value.

Key:
HeLa [1] = assay: Cell cycle arrest in human HeLa cells assessed as accumulation at G0/G1 phase at 30 uM after 24 hrs by propidium iodide staining based flow cytometry (reference value: 52%); assay type: functional
HeLa [2] = assay: Induction of apoptosis in human HeLa cells at 10 to 40 uM after 24 hrs by Annexin V-FITC/propidium iodide staining based flow cytometry (reference value: 10%); assay type: functional
Procedure, shortened: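 HeLa cells seeded at 3 × 10^5/well and attached 24 h, treated 24 h with 10, 20, 30 or 40 μM (DMSO or poly I:C 5 μg/mL as controls). Harvested with EDTA-free trypsin, washed twice in PBS, stained with annexin V-FITC/PI, and analyzed by flow cytometry. Early plus late apoptotic percentages reported as mean ± SD of three experiments.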

[3] = target: T1, Toll-like receptor 3/8/9 (Homo sapiens) (UniProt O15455+Q9NR96+Q9NR97); assay: Agonist activity at TLR3/TLR8/TLR9 in human THP1 cells assessed as increase in IL-8 mRNA level after 12 hrs by qRT-PCR method; assay type: cell-based
T1 sequence (Q9NR96 whole entry, looked up, one chain of several): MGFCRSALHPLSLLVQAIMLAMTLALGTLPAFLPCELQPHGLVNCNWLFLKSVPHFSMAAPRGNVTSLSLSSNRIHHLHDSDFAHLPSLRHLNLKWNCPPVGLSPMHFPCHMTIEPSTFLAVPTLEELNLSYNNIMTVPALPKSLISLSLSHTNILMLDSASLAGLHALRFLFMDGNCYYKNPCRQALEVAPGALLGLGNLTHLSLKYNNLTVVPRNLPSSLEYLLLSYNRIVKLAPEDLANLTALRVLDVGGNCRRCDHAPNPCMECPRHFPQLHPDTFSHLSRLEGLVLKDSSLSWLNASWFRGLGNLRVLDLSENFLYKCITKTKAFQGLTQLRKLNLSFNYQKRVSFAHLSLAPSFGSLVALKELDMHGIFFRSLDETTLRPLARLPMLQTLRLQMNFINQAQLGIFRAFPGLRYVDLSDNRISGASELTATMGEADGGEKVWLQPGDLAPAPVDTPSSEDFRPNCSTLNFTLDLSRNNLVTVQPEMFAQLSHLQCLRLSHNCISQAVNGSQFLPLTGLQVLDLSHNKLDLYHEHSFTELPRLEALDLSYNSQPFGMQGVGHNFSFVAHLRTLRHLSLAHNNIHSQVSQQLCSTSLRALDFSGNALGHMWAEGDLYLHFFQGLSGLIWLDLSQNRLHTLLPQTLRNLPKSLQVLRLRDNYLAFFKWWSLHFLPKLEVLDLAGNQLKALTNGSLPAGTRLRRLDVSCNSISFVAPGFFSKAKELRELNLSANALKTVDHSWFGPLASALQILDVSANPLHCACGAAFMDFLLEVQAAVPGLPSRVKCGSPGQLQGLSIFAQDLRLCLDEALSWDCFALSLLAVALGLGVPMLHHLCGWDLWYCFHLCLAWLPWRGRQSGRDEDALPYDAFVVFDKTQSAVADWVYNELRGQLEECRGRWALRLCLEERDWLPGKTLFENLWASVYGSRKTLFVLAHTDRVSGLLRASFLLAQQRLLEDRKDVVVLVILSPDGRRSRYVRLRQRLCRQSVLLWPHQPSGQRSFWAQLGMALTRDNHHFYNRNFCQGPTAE
T1 sequence (Q9NR97 whole entry, looked up, one chain of several): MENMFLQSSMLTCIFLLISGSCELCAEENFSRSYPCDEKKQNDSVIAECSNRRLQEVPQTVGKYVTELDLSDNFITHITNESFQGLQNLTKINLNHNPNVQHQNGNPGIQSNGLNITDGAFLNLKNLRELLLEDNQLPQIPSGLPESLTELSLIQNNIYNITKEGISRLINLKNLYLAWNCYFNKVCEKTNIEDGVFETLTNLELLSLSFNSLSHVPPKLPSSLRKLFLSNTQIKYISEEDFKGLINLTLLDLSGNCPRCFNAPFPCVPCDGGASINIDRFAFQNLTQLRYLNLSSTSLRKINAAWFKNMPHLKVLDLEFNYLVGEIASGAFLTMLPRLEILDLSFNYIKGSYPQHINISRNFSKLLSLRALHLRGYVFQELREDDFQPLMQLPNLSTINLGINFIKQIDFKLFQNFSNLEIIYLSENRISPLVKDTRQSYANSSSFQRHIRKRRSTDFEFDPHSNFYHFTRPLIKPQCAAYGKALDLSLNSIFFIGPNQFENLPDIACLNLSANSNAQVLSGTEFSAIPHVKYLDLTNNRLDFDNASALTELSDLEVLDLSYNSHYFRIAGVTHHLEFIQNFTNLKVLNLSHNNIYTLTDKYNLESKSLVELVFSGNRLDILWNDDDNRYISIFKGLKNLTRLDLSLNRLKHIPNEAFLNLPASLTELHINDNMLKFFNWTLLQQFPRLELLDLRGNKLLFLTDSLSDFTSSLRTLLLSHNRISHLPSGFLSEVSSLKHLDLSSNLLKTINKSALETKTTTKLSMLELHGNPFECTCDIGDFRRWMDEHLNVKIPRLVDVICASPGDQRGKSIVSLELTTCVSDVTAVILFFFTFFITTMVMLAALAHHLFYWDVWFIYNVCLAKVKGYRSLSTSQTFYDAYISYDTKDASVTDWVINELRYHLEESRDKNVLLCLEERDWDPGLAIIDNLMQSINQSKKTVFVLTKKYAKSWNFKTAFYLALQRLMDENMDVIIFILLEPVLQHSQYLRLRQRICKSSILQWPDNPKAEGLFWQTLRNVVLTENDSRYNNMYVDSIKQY
Procedure, shortened: (§1)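 THP-1 cells (1.5 × 10^6/well) differentiated with PMA (20 nM) for 2 days, then 24 h in fresh RPMI 1640; nonadherent cells removed. Treated with indicated compound concentrations for 12 h, washed with PBS, and mRNA measured by qRT-PCR. Expressed as fold change versus untreated control, poly I:C (5 μg/mL) as reference. Mean ± SD of three independent experiments.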

HeLa [4] = assay: Cell cycle arrest in human HeLa cells assessed as accumulation at S phase at 30 uM after 24 hrs by propidium iodide staining based flow cytometry (reference value: 31%); assay type: functional
HeLa [5] = assay: Antiproliferative activity against human HeLa cells after 72 hrs by WST1 assay; assay type: functional, cell-based
Procedure, shortened: (§2)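 Cells seeded at 5 × 10^3/well and left 24 h, then given a concentration series for 24, 48 or 72 h. WST-1 reagent added and incubated at 37 °C for 30 min–2 h until color change; absorbance 450 nm. Growth inhibition = (1 − [sample − background]/[control − background]) × 100. IC50 mean ± SD, three cell preparations.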

HMEC = assay: Antiproliferative activity against HMEC after 24 hrs by WST1 assay; assay type: cell-based; settings: Homo sapiens; procedure, shortened: as §2
[6] = target: Toll-like receptor 3 (Homo sapiens) (UniProt O15455); assay: Agonist activity at human TLR3 expressed in HEK293 cells assessed as induction of NF-kB activation-mediated SEAP production at 25 uM after 24 hrs by HTS assay relative to control; assay type: cell-based
Procedure, shortened: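 hTLR3 HEK293 SEAP reporter cells seeded at 5 × 10^4 cells/well for 24 h, exposed to 25 μM for 24 h. Supernatant SEAP detected with QUANTI-Blue (1 h, 37 °C, OD 620 nm). Activation normalized to untreated cells and expressed as fold change.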

[7] = target: T1, Toll-like receptor 3/8/9 (Homo sapiens); assay: Agonist activity at TLR3/TLR8/TLR9 in human THP1 cells assessed as increase in TNFalpha mRNA level after 12 hrs by qRT-PCR method; assay type: cell-based; procedure, shortened: as §1
[8] = target: T1, Toll-like receptor 3/8/9 (Homo sapiens); assay: Agonist activity at TLR3/TLR8/TLR9 in human THP1 cells assessed as increase in IL-6 mRNA level after 12 hrs by qRT-PCR method; assay type: cell-based; procedure, shortened: as §1
HeLa [9] = assay: Cell cycle arrest in human HeLa cells assessed as accumulation at S phase at 10 uM after 24 hrs by propidium iodide staining based flow cytometry (reference value: 31%); assay type: functional
HeLa [10] = assay: Cell cycle arrest in human HeLa cells assessed as accumulation at G0/G1 phase at 20 uM after 24 hrs by propidium iodide staining based flow cytometry (reference value: 52%); assay type: functional
Toll-like receptor 5 = Toll-like receptor 5 (Homo sapiens, UniProt O60602); assay: Agonist activity at human TLR5 expressed in HEK293 cells assessed as induction of NF-kB activation-mediated SEAP production after 24 hrs by HTS assay; assay type: cell-based
Sequence of Toll-like receptor 5 (O60602 whole entry): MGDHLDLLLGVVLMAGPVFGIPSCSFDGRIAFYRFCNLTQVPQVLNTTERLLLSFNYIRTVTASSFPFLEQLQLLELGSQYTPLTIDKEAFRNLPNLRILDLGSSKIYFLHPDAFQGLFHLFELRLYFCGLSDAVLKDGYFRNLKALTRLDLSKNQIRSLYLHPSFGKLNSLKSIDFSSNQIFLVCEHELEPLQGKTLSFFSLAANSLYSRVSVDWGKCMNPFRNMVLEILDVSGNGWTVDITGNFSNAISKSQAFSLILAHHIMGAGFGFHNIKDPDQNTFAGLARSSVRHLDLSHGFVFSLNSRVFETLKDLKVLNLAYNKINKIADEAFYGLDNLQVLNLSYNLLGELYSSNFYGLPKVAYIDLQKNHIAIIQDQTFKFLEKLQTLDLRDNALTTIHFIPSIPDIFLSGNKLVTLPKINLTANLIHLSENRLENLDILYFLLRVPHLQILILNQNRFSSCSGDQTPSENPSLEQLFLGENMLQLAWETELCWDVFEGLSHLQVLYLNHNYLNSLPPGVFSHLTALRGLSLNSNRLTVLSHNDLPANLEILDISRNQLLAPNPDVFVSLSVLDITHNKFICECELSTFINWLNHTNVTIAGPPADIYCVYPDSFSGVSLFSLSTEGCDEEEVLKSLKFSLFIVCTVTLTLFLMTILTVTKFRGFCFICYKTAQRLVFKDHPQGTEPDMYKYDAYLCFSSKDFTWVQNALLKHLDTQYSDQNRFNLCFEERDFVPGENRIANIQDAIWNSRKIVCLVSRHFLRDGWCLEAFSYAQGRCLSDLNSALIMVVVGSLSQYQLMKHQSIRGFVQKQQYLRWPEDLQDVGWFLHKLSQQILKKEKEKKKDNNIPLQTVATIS
Procedure, shortened: (§3)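 Stable HEK293 lines expressing a single hTLR plus a SEAP reporter, grown in DMEM/10% FBS with selective antibiotics. Seeded at 5 × 10^4 cells/well for 24 h at 37 °C, then treated 24 h. Supernatant mixed with QUANTI-Blue, 1 h at 37 °C, OD 620 nm. Cognate agonists: Pam3CSK4 (TLR2), poly I:C (TLR3), LPS (TLR4), FLA-BS (TLR5), R848 (TLR7). EC50 as mean ± SD.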

Toll-like receptor 4 = Toll-like receptor 4 (Homo sapiens, UniProt O00206); assay: Agonist activity at human TLR4 expressed in HEK293 cells assessed as induction of NF-kB activation-mediated SEAP production after 24 hrs by HTS assay; assay type: cell-based; procedure, shortened: as §3
Sequence of Toll-like receptor 4 (O00206 whole entry): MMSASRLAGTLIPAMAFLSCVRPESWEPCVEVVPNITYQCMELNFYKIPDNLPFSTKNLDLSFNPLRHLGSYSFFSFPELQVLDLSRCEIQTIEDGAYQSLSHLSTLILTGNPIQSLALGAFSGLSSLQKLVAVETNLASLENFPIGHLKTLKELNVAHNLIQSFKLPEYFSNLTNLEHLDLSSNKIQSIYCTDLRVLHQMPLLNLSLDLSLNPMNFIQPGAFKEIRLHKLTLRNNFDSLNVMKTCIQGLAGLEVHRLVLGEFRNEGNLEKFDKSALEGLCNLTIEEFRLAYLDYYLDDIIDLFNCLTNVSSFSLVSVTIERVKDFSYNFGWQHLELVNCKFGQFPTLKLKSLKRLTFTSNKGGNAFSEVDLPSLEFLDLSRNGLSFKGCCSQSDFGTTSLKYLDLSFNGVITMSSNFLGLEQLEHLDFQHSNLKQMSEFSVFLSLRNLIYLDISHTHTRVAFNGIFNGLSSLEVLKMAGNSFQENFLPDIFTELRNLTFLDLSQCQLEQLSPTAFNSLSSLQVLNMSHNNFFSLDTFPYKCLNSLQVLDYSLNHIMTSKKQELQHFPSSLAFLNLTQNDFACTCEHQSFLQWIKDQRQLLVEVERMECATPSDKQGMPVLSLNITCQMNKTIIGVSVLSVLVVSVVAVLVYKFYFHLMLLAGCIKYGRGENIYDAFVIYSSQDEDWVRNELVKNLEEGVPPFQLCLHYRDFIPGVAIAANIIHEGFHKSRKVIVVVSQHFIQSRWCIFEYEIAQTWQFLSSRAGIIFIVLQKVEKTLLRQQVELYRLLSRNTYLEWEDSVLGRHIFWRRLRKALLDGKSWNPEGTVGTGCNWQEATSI

Toll-like receptor 3 = target: T2, Toll-like receptor 3 (Homo sapiens, UniProt O15455); assay: Agonist activity at human TLR3 expressed in HEK293 cells assessed as induction of NF-kB activation-mediated SEAP production after 24 hrs by HTS assay; assay type: cell-based; procedure, shortened: as §3
T2 sequence (O15455 whole entry): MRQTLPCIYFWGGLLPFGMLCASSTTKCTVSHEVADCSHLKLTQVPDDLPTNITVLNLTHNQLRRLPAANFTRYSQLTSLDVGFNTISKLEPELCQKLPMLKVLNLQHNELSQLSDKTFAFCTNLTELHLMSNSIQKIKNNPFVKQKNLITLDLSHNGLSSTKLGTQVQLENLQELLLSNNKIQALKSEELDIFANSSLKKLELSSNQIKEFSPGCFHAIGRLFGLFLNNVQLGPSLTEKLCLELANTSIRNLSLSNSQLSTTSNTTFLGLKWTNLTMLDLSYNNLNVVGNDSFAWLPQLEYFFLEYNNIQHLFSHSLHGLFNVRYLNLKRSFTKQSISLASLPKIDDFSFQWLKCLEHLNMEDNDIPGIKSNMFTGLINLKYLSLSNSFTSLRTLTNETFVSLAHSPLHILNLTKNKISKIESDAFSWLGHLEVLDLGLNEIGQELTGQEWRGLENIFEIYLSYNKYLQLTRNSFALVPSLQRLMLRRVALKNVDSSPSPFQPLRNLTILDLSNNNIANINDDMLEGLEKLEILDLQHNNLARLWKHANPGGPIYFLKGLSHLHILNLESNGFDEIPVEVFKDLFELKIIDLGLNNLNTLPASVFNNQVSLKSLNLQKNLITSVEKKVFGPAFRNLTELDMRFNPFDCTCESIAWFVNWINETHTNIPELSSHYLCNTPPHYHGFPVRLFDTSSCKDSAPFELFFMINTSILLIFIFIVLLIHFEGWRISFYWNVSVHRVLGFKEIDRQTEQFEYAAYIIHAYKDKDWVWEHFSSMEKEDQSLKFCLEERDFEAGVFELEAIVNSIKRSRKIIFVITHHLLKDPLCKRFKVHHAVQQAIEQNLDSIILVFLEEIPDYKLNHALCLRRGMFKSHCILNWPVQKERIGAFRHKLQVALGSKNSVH

HeLa [11] = assay: Cell cycle arrest in human HeLa cells assessed as accumulation at G2/M phase at 30 uM after 24 hrs by propidium iodide staining based flow cytometry (reference value: 17%); assay type: functional
Toll-like receptor 2 = Toll-like receptor 2 (Homo sapiens, UniProt O60603); assay: Agonist activity at human TLR2 expressed in HEK293 cells assessed as induction of NF-kB activation-mediated SEAP production after 24 hrs by HTS assay; assay type: cell-based; procedure, shortened: as §3
Sequence of Toll-like receptor 2 (O60603 whole entry): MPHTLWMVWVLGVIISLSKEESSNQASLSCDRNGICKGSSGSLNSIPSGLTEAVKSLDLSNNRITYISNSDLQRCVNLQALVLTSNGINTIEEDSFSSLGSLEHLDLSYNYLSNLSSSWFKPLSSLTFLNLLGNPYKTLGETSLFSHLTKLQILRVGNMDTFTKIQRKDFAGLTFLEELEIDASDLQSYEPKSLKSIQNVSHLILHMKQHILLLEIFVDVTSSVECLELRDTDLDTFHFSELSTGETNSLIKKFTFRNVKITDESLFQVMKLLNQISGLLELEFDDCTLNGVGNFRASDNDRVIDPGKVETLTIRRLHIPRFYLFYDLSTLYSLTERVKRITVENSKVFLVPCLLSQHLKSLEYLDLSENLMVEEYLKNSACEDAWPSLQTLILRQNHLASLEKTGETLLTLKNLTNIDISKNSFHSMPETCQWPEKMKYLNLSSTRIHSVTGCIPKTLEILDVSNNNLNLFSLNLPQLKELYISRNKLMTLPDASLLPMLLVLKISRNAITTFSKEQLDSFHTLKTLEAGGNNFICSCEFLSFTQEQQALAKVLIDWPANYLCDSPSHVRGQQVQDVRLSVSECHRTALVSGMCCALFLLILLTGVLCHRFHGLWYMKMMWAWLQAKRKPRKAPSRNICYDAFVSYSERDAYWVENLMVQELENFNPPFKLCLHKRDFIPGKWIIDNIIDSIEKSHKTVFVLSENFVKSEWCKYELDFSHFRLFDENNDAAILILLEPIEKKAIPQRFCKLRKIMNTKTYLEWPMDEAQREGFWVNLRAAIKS

SMILES: O=[N+]([O-])c1ccc(COc2cc3c(cc2OCc2ccc([N+](=O)[O-])cc2)OC2(C=C3)CCOCC2)cc1
- Activity (HeLa [1]): 41%
- Activity (HeLa [2]): 17%
- Activity [3]: Dose-dependent effect
- Activity (HeLa [4]): 39%
- Activity (HeLa [5]): Dose-dependent effect
- pIC50 (HeLa [5]): 5.57
- pIC50 (HMEC): < 4.00
- fold change (FC) [6]: 13.9
- Activity [7]: Dose-dependent effect
- Activity [8]: Dose-dependent effect
- Activity (HeLa [9]): 35%
- Activity (HeLa [10]): 43%
- pEC50 (Toll-like receptor 5): < 4.00
- pEC50 (Toll-like receptor 4): < 4.00
- pEC50 (Toll-like receptor 3): 5.32
- Activity (HeLa [11]): 20%
- pEC50 (Toll-like receptor 2): < 4.00
